Here are results for two molecules from BindingDB's records for doi:10.1021/jm0303608 (University of Florida, 2004).

The Kd is a measure of binding affinity in units of concentration. A high value points to lower affinity.

One test deals with Melanocortin receptor 3 (Mus musculus, UniProt P33033). Briefly: Effective concentration against mouse Melanocortin 3 receptor. The essentials: (§1)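 HEK-293 cells stably expressing the mouse receptor (calcium phosphate transfection, G418 1 mg/mL selection) were transfected with 4 μg CRE/β-galactosidase reporter. EC50 came from nonlinear least-squares fit; at least three independent experiments.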

Another test has as its target Melanocortin receptor 4 (Mus musculus, UniProt P56450). Kind of test: Effective concentration against mouse melanocortin MC4 receptor. The essentials: as §1

Sequence of Melanocortin receptor 3 (P33033 whole entry): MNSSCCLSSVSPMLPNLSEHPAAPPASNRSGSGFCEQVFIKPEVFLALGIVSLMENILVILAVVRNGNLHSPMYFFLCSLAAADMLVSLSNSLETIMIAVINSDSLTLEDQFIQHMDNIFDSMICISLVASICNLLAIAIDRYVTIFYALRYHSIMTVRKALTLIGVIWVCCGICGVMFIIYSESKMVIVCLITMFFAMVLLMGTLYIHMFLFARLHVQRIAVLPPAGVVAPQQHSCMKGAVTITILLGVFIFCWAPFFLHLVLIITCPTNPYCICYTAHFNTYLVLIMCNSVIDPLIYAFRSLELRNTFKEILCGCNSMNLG
Sequence of Melanocortin receptor 4 (P56450 whole entry): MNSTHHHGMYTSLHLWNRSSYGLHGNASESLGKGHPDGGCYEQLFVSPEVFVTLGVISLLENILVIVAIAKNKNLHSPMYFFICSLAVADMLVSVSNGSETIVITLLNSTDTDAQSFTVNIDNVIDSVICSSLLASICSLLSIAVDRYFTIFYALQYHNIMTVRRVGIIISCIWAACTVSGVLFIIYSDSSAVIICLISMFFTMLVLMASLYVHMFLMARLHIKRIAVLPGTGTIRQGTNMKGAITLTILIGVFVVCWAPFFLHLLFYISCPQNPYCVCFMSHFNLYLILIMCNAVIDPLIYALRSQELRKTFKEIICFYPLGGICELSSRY

In the case of `C[C@@H]1NC(=O)[C@@H](CC(N)=O)NC(=O)[C@H](Cc2ccccc2)NC(=O)[C@@H](Cc2ccccc2)NC(=O)[C@H](CCCNC(=N)N)NC(=O)[C@@H](NC(=O)[C@@H](N)Cc2ccc(O)cc2)CC(=O)NC(C(=O)NN[C@H](Cc2ccc(O)cc2)C(=O)C(N)=O)NC(=O)C(=O)[C@@H](Cc2ccccc2)NC1=O` (stereo partly drawn) [Tyr-c[Asp-Arg-Phe-Phe-Asn-Ala-Phe-Dpr]-Tyr-NH2], the dissociation constant (Kd) on Melanocortin receptor 3 was determined as 2 µM.

In the case of `C[C@@H]1NC(=O)[C@H](CC(N)=O)NC(=O)[C@H](Cc2ccccc2)NC(=O)[C@H](Cc2ccccc2)NC(=O)[C@H](CCCNC(=N)N)NC(=O)[C@@H](NC(=O)[C@@H](N)Cc2ccc(O)cc2)CC(=O)NC[C@@H](C(=O)N[C@@H](Cc2ccc(O)cc2)C(N)=O)NC(=O)[C@H](Cc2ccccc2)NC1=O` [Tyr-c[Asp-Arg-Phe-Phe-Asn-Ala-Phe-Dpr]-Tyr-NH2], the Kd at Melanocortin receptor 4 stood at 1.26 µM.
